The structures appear in SMILES notation. ≈ marks a conversion by molar mass, not a printed value. Calls of active or inactive are those of the source. The calls are words filed in the database; no cut-off is given here.

One series deals with Pseudomonas aeruginosa. Nature of the series: Antibacterial activity against Pseudomonas aeruginosa by resazurin-based assay. The class given is functional.
The subject of series [1] is Staphylococcus aureus. Nature of the series: Antibacterial activity against methicillin-resistant Staphylococcus aureus by resazurin-based assay. The class given is functional. Put shortly: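 MRSA was grown in Luria Broth liquid culture with diluted inoculum, compound added from a DMSO stock. Plates were incubated overnight at 37 °C and scored for visible growth by turbidity or fluorescence, with resazurin as the viability read-out. Tests were run in triplicate within one experiment.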

The next series has as its system Aliivibrio fischeri. In words: Toxicity in Vibrio fischeri NRRL B-11177 assessed as reduction in bioluminescence after 15 mins by microtox assay. The class given is organism-based. As to conditions: NRRL B-11177, 0.25 h. In short, it runs like this: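 Microtox assay with V. fischeri. Samples made up to 500 μg·mL−1 initial in artificial seawater containing 2% acetone, then tested at 45, 22.5, 11.25 and 5.625% of initial, in triplicate. Light loss read after 15 min exposure, γ = (I0/It) − 1. EC50 taken from log γ versus log concentration regression at γ = 1.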

For a further series, the system named is Acinetobacter baumannii. In words: Antibacterial activity against Acinetobacter baumannii by resazurin-based assay. Type of series: functional.
Series [2] relates to Escherichia coli. Nature of the series: Antibacterial activity against Escherichia coli 2884 by resazurin-based assay. Type of series: functional.
Series [3] deals with Escherichia coli. Nature of the series: Antibacterial activity against Escherichia coli 5746 by resazurin-based assay. Type of series: functional. In short, it runs like this:
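Liquid broth assay in Luria Broth, inoculum plus compound from 0.312 mM DMSO stock. Tested at 5 μM final in triplicate within one experiment. Overnight incubation at 37 °C. Growth read by turbidity or fluorescence, with viability scored using resazurin at 0.002% final.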

The subject of series [4] is Staphylococcus aureus. In words: Antibacterial activity against methicillin-sensitive Staphylococcus aureus by resazurin-based assay. The class given is functional.
In series [5] the test system is Aspergillus fumigatus. Nature of the series: Antifungal activity against Aspergillus fumigatus by resazurin-based assay. Type of series: functional. In short, it runs like this: (§1)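 Liquid assay in modified RPMI medium: RPMI-1640, Yeast Nitrogen Base, 1.8% glucose, 40 mM HEPES pH 7.1. Compound added from 0.5 mM solution before inoculum. Tested at 5 μM final in triplicate. Amphotericin B curve (0.5−4 μg·mL−1) run as control. Incubated overnight at 37 °C, then viability scored with resazurin at 0.002% final.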

Series [6] concerns Aspergillus fumigatus. Nature of the series: Antifungal activity against Aspergillus fumigatus by resazurin-based assay in presence of caspofungin enhancer. The class given is functional. In short, it runs like this:
as §1

The nature of series [7]: Cytotoxicity against human Fa2N-4 cells after 24 hrs by MTT assay. As to conditions: fa2n-4, 24 h. Type of series: cell-based. Put shortly:
(§2)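 MTT assay with cells seeded at 3 × 10^4 cells/well. Compound taken from 1 mM DMSO stock, diluted 1/200 into medium and left on cells 24 h at 37 °C, 5% CO2. MTT then added at 0.5 mg·mL−1 in phenol red-free MEM for 3 h. Formazan dissolved in DMSO and absorbance read at 570 nm.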

The next series concerns A549. Nature of the series: Cytotoxicity against human A549 cells after 24 hrs by MTT assay. Type of series: functional, cell-based. In short, it runs like this: as §2
The test system of a further series is HepG2. Nature of the series: Cytotoxicity against human HepG2 cells after 24 hrs by MTT assay. The class given is functional, cell-based. In short, it runs like this: as §2
A further series concerns HT-29. Nature of the series: Cytotoxicity against human HT-29 cells after 24 hrs by MTT assay. Type of series: functional, cell-based. Put shortly:
as §2

The subject of the next series is MCF7. Nature of the series: Cytotoxicity against human MCF7 cells after 24 hrs by MTT assay. Type of series: functional, cell-based. Put shortly:
as §2

Series [8] is described as follows: Cytotoxicity against human Fa2N-4 cells assessed as growth inhibition at 5 uM after 24 hrs by MTT assay relative to control. Type of series: cell-based. As to conditions: read-out: GI. Put shortly:
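Fa2N4 healthy liver cells seeded at 3 × 10^4 cells/well. Exposed to compound at 5 μM (1 mM DMSO stock diluted 1/200) for 24 h at 37 °C, 5% CO2. Then 0.5 mg·mL−1 MTT for 3 h, formazan dissolved in DMSO, absorbance at 570 nm. Growth inhibition expressed as percent.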

As for `O=C(O)c1cn(C2CC2)c2cc(N3CCNCC3)c(F)cc2c1=O` [CIPROFLOXACIN], in the series with Pseudomonas aeruginosa, the MIC80 worked out at 1.5 µg/mL (≈ 4.53 µM).
With `C[C@@H](O)[C@H]1C(=O)N2C(C(=O)O)=C(SCCNC=N)C[C@H]12` [IMIPENEM ANHYDROUS], the MIC80 with Staphylococcus aureus [1] is 8 µg/mL (≈ 26.7 µM).
As for `O=C1C(Br)=C(Br)[C@@](O)(C(Br)Br)[C@@H]1Br`, in the series on Aliivibrio fischeri, the EC50 is 0.08 µg/mL (≈ 0.158 µM). Besides, the MIC80 was 16 µg/mL (≈ 31.6 µM) against Acinetobacter baumannii; greater than 32 µg/mL in the series on Escherichia coli [2]; 32 µg/mL (≈ 63.2 µM) against Escherichia coli [3]; greater than 10 µg/mL in the series on Pseudomonas aeruginosa; 16 µg/mL (≈ 31.6 µM) with Staphylococcus aureus [1]; greater than 32 µg/mL against Staphylococcus aureus [4]. For the same molecule, the MIC80 in the series on Aspergillus fumigatus [5] and in the series on Aspergillus fumigatus [6] was greater than 32 µg/mL throughout. Also, in series [7], the Activity entry is on record as “Non-toxic”. For the same molecule, the outcome with A549, with HepG2, in the series with HT-29 and in the series with MCF7 was inactive.
As for `CO[C@H]1/C=C/O[C@@]2(C)Oc3c(C)c(O)c4c(O)c(c(/C=N/N5CCN(C)CC5)c(O)c4c3C2=O)NC(=O)/C(C)=C\C=C\[C@H](C)[C@H](O)[C@@H](C)[C@@H](O)[C@@H](C)[C@H](OC(C)=O)[C@@H]1C` [RIFAMPIN], in the series on Acinetobacter baumannii, the MIC80 was 1 µg/mL (≈ 1.22 µM).
As to `CO[C@@H]1[C@@H](OC(N)=O)[C@@H](O)[C@H](Oc2ccc3c(O)c(NC(=O)c4ccc(O)c(CC=C(C)C)c4)c(=O)oc3c2C)OC1(C)C` [NOVOBIOCIN], the results for the MIC80 in the series with Escherichia coli [2] and against Escherichia coli [3] were 0.3 µg/mL (≈ 0.49 µM) and 0.1 µg/mL (≈ 0.163 µM), respectively.
As to `CC1(C)S[C@@H]2[C@H](NC(=O)Cc3ccccc3)C(=O)N2[C@H]1C(=O)O` [PENICILLIN G], the MIC80 against Staphylococcus aureus [4] is 0.01 µg/mL (≈ 0.0299 µM).
Take `O=C1C[C@](O)(C(Br)Br)C(Br)=C1Br`: the EC50 in the series on Aliivibrio fischeri amounted to 0.07 µg/mL (≈ 0.164 µM). Further, the MIC80 with Acinetobacter baumannii is 8 µg/mL (≈ 18.7 µM); with Escherichia coli [2] it was greater than 32 µg/mL; with Escherichia coli [3], 16 µg/mL (≈ 37.4 µM); in the series with Pseudomonas aeruginosa it was greater than 10 µg/mL; against Staphylococcus aureus [1], 16 µg/mL (≈ 37.4 µM); in the series on Staphylococcus aureus [4], greater than 32 µg/mL. For the same molecule, the MIC80 with Aspergillus fumigatus [5] and in the series with Aspergillus fumigatus [6] was greater than 32 µg/mL throughout. Moreover, the result in the series with A549, in the series on HepG2, in the series on HT-29 and in the series on MCF7 was inactive. The inhibition at 24 h, 5 µM in series [8] was 53%.

Values taken from ChEMBL document CHEMBL3297675, “Mahorones, highly brominated cyclopentenones from the red alga Asparagopsis taxiformis” (J Nat Prod, 2014).
